This is a sample that favours compounds with a hit; in the whole collection about 3.5% have one here.
MrgX1 allo act – human MrgX1 positive allosteric modulation, primary screen | MrgX1-HEK293, Fluo-4 calcium flux, FDSS; active compounds read high | Q96LB2 | 310,000 tested, 0.63% active | B-score at 10 µM;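 active = plate-corrected calcium response at least 3 library SD above typical, normal starting fluorescence, not activating the receptor alone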;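 note: compound read alongside a low EC10 to EC30 dose of BAM8-22 agonist; peak minus trough fluorescence over baseline measured at the second addition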
Target sequence (Q96LB2 whole entry, looked up): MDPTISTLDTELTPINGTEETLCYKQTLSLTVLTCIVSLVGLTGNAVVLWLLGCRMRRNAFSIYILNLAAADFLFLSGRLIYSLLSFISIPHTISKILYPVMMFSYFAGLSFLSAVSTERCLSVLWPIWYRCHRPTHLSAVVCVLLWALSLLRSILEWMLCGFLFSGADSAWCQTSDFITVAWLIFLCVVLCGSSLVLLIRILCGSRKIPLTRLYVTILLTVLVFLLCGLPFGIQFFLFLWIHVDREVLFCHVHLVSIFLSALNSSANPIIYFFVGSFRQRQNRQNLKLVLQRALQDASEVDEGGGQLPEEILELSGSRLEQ
RGS4 act – RGS4 potentiation or activation; HEK293 M3R/inducible RGS4, carbachol calcium flux Fluo4; active compounds read low; B-score at 10 µM; 310,000 tested, 0.92% active;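 active = B-score of the integrated calcium signal more than 4 SD below the library mean, with starting fluorescence not abnormally high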;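 note: negative B-score means reduced calcium response which marks RGS4 activation or potentiation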
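test system = HEK293 cells with stable M3R and inducible RGS4 | schedule = recording 10 s baseline at 1 Hz, 100 s post-agonist | technique = Fluo4-AM (2 µM) calcium-flux fluorescence, kinetic read | measure = Agonist-evoked peak-minus-minimum fluorescence over baseline, integrated ratio, B score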
MrgX1 antagonist – antagonists of human MrgX1 receptor. MRGX1-HEK293 calcium flux, Fluo-4, BAM8-22 antagonism; active compounds read low. B-score at 10 µM. 310,000 tested, 1.3% active. AID 588676;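 active = calcium-response B-score plate-corrected more than 3 library SD below zero, starting fluorescence within 5 deviations, no agonist response on first addition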;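 note: peak minus trough fluorescence over baseline after final BAM8-22 challenge near maximal dose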
MrgX1 agonist – human MrgX1 receptor agonism, primary screen; AID 588627; B-score at 10 µM; MrgX1-HEK293 cells, Fluo-4 calcium fluorescence, agonist mode; active compounds read high; 310,000 tested, 0.44% active;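 active = calcium response B-score plate-corrected fluorescence ratio at least 3 library SD, with starting fluorescence B-score inside 5 SD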
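Material: MrgX1-expressing HEK293 cells; input: 15,000 cells per well; doses: test compound given as first of three sequential additions; schedule: overnight plating before 1 h dye loading; technique: Fluo-4 NW calcium-flux fluorescence, kinetic read; evaluation: baseline-normalised fluorescence change ratio, B-scored; control set: plate-wise positive and negative controls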
RGS4 inh – human RGS4 inhibition. P49798. HEK293 M3R/RGS4 inducible, Fluo-4 calcium flux; active compounds read high; triggered by carbachol at its EC20. B-score at 10 µM. 310,000 tested, 0.45% active;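 active = B-score, a plate-corrected calcium signal, over three deviations above library mean, with baseline fluorescence within five deviations of library mean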;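 note: RGS4 expression induced by doxycycline in cells with stable M3 receptor; B-score is computed from the integrated fluorescence ratio over baseline after carbachol; higher B-score means a larger calcium signal and so more RGS4 inhibition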
Target sequence (P49798 whole entry, looked up): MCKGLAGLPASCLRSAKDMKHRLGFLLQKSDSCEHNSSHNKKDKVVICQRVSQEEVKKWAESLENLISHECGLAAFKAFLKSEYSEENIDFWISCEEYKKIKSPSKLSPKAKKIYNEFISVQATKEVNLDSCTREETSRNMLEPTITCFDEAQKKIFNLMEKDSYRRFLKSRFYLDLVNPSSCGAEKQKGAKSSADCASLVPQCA
Active calls of the source: *.

`S=C(NCCc1ccccc1)N/N=C/C1CCCCC1` gave MrgX1 allo act 9.1*, RGS4 act inactive, MrgX1 antagonist inactive, MrgX1 agonist inactive and RGS4 inh inactive.
`C/C(CC(=O)Nc1ccc2c(c1)OCCO2)=N\NC(=O)c1ccccc1Cl` gave MrgX1 allo act inactive, RGS4 act inactive, MrgX1 antagonist inactive, MrgX1 agonist inactive and RGS4 inh inactive.
For O=C(O)C1Sc2[nH]c(=O)sc2C2c3cc(Cl)ccc3OC(=O)C12 (configuration not stated) the results were MrgX1 allo act inactive, RGS4 act inactive, MrgX1 antagonist inactive, MrgX1 agonist inactive and RGS4 inh inactive.
Cc1ccc(C(=O)OCC(=O)c2c[nH]c3ccccc23)cc1 was read as MrgX1 allo act inactive, RGS4 act inactive, MrgX1 antagonist inactive, MrgX1 agonist inactive and RGS4 inh inactive.
Screening COc1ccc(/C(=C/c2ccc(OC(F)F)c(OC)c2)C(=O)O)cc1OC returned MrgX1 allo act inactive, RGS4 act inactive, MrgX1 antagonist -5.8*, MrgX1 agonist inactive and RGS4 inh inactive.
Screening O=C(O)CCc1ccc(-c2cccs2)n1CC(=O)Nc1ccccc1C(F)(F)F returned MrgX1 allo act inactive, RGS4 act inactive, MrgX1 antagonist inactive, MrgX1 agonist inactive and RGS4 inh inactive.
`CN1CCN(C(=O)CSc2nc(-c3cccs3)cc(-c3cccs3)c2C#N)CC1` gave MrgX1 allo act inactive, RGS4 act inactive, MrgX1 antagonist inactive, MrgX1 agonist inactive and RGS4 inh inactive.
Screening CCc1ccccc1S(=O)(=O)Cc1ccc(C(=O)N2CCN(c3ccccc3OC)CC2)o1 returned MrgX1 allo act inactive, RGS4 act -7.7*, MrgX1 antagonist inactive, MrgX1 agonist inactive and RGS4 inh inactive.
Cc1ccc(Sc2nnc(-c3ccccc3)cc2C#N)cc1 was read as MrgX1 allo act inactive, RGS4 act inactive, MrgX1 antagonist inactive, MrgX1 agonist inactive and RGS4 inh inactive.
For O=C(NC(C(=O)N/N=C/c1cccnc1)c1n[nH]c(=O)c2ccccc12)c1ccccc1 (configuration not stated) the results were MrgX1 allo act inactive, RGS4 act inactive, MrgX1 antagonist inactive, MrgX1 agonist 36* and RGS4 inh inactive.
For CCOc1ccc(CCNC(=O)COC(=O)/C=C/c2ccccc2OC)cc1OCC the results were MrgX1 allo act 16*, RGS4 act inactive, MrgX1 antagonist inactive, MrgX1 agonist inactive and RGS4 inh inactive.
For COc1cc(/C=C2\SC(=S)N(C(Cc3ccccc3)C(=O)O)C2=O)ccc1O (configuration not stated) the results were MrgX1 allo act inactive, RGS4 act inactive, MrgX1 antagonist inactive, MrgX1 agonist 56* and RGS4 inh inactive.
For CCN(CC)c1ccc(/C=C(\C#N)C(=O)c2ccc(Br)cc2)cc1 the results were MrgX1 allo act inactive, RGS4 act inactive, MrgX1 antagonist inactive, MrgX1 agonist 30* and RGS4 inh inactive.
For O=C(Nc1ccc(Br)cc1)Nn1cnnc1 the results were MrgX1 allo act inactive, RGS4 act inactive, MrgX1 antagonist inactive, MrgX1 agonist inactive and RGS4 inh inactive.
Cc1cc(NC(=O)Nc2cccc([N+](=O)[O-])c2)no1 was read as MrgX1 allo act inactive, RGS4 act inactive, MrgX1 antagonist inactive, MrgX1 agonist inactive and RGS4 inh inactive.
Screening NS(=O)(=O)c1ccc(CNC(=O)Cc2ccc(S(=O)(=O)N3CCOCC3)s2)cc1 returned MrgX1 allo act inactive, RGS4 act inactive, MrgX1 antagonist inactive, MrgX1 agonist inactive and RGS4 inh inactive.
Screening CCC1CCCCN1CCCNC(=O)c1ccc2c(c1)N(Cc1ccc(F)cc1)C(=O)c1ccccc1S2=O (configuration not stated) returned MrgX1 allo act inactive, RGS4 act -8.4*, MrgX1 antagonist inactive, MrgX1 agonist inactive and RGS4 inh inactive.
For COc1ccc2nc(C)cc(N/N=C/c3cccc(OC)c3O)c2c1 the results were MrgX1 allo act inactive, RGS4 act -11*, MrgX1 antagonist inactive, MrgX1 agonist inactive and RGS4 inh inactive.
`CCc1c(O)nc(SCC(=O)Nc2ccc(OC)cc2)n(C2CCCCC2)c1=O` gave MrgX1 allo act inactive, RGS4 act inactive, MrgX1 antagonist inactive, MrgX1 agonist inactive and RGS4 inh inactive.
Screening O=Nc1c(-c2cccc([N+](=O)[O-])c2)nc2ncccn12 returned MrgX1 allo act inactive, RGS4 act inactive, MrgX1 antagonist inactive, MrgX1 agonist inactive and RGS4 inh 6.2*.
COc1ccc(N2CCN(C(=O)COC(=O)CCOc3ccc(C)cc3)CC2)cc1 was read as MrgX1 allo act inactive, RGS4 act inactive, MrgX1 antagonist inactive, MrgX1 agonist inactive and RGS4 inh inactive.
Cc1c(C(=O)/C=C/c2cccs2)oc2ccc(F)cc12 was read as MrgX1 allo act inactive, RGS4 act inactive, MrgX1 antagonist -6*, MrgX1 agonist inactive and RGS4 inh inactive.
Screening CCOC(=O)c1nn(-c2ccc(Cl)cc2Cl)c(=N)c(C#N)c1C returned MrgX1 allo act inactive, RGS4 act inactive, MrgX1 antagonist -7.5*, MrgX1 agonist inactive and RGS4 inh inactive.
CCS(=O)(=O)N1Cc2ccccc2CC1C(=O)NCCc1c[nH]c2ccccc12 (configuration not stated) was read as MrgX1 allo act inactive, RGS4 act inactive, MrgX1 antagonist inactive, MrgX1 agonist inactive and RGS4 inh inactive.
For c1cc(CNc2ccc3c(c2)OCO3)ccn1 the results were MrgX1 allo act inactive, RGS4 act inactive, MrgX1 antagonist inactive, MrgX1 agonist inactive and RGS4 inh inactive.
Nc1ccccc1Sc1ccc(C(=O)c2ccccc2C(=O)O)cc1[N+](=O)[O-] was read as MrgX1 allo act inactive, RGS4 act inactive, MrgX1 antagonist inactive, MrgX1 agonist inactive and RGS4 inh inactive.
O=c1c2cc(Cl)ccc2nc(-c2ccccc2)n1O was read as MrgX1 allo act inactive, RGS4 act inactive, MrgX1 antagonist inactive, MrgX1 agonist inactive and RGS4 inh inactive.
Screening FC(F)(F)c1cccc(CNC(=S)Nc2ccccc2)c1 returned MrgX1 allo act inactive, RGS4 act inactive, MrgX1 antagonist inactive, MrgX1 agonist inactive and RGS4 inh inactive.
For CC(C)(O)C#Cc1ccc(CN2CCN(C3CCCCC3)C(CCO)C2)cc1 (configuration not stated) the results were MrgX1 allo act inactive, RGS4 act inactive, MrgX1 antagonist inactive, MrgX1 agonist inactive and RGS4 inh inactive.
CCOc1ccc(OCc2cccc(C(=O)Nc3ccc(CN4CCCCC4)cc3)c2)cc1 was read as MrgX1 allo act inactive, RGS4 act -7.3*, MrgX1 antagonist inactive, MrgX1 agonist inactive and RGS4 inh inactive.
